Experimental data from ChEMBL document CHEMBL5344428, “Discovery, Crystallographic Studies, and Mechanistic Investigations of Novel Phenylalanine Derivatives Bearing a Quinazolin-4-one Scaffold as Potent HIV Capsid Modulators” (J Med Chem, 2023).
pEC50, pIC50, pKd: −log10 of the molar value.

How the values were obtained:
[1] = Selectivity ratio of EC50 for antiviral activity against HIV1 IIIB infected in human MT4 cells to EC50 for antiviral activity against HIV2 ROD infected in human MT4 cells; type: toxicity, cell-based
Procedure, shortened: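 Ratio is EC50 against HIV-1 IIIB divided by EC50 against HIV-2 ROD. Both EC50 values come from MTT-read protection of infected MT-4 cells.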

[2] = Selectivity index, ratio of CC50 for cytotoxicity against human MT4 cells to EC50 for antiviral activity against HIV2 ROD infected in human MT4 cells; type: toxicity, cell-based; conditions: read-out: Ratio CC50/EC50
Procedure, shortened: (§1)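 SI is CC50 divided by EC50. CC50 comes from MTT viability of uninfected MT-4 cells. EC50 comes from MTT-read protection of MT-4 cells infected with HIV-1 IIIB or HIV-2 ROD. Each value was run in at least triplicate.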

[3] = Selectivity index, ratio of CC50 for cytotoxicity against human MT4 cells to EC50 for antiviral activity against HIV1 IIIB infected in human MT4 cells; type: toxicity, cell-based; conditions: read-out: Ratio CC50/EC50; procedure, shortened: as §1
MT4 = assay: (§2) Cytotoxicity against human MT4 cells assessed as reduction in cell viability incubated for 5 days by MTT assay; type: toxicity, cell-based; conditions: mt4, 120 h, time 5 day
Procedure, shortened: (§3)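 Uninfected MT-4 cells were exposed to compound, and viability was read by the MTT method. […] Each value was run in at least triplicate and averaged from at least three independent experiments.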

[4] = test system: Human immunodeficiency virus 1; assay: Antiviral activity against HIV1 IIIB infected in human MT4 cells assessed as reduction in virus induced cytopathic effect measured after 5 days by MTT assay; type: functional, organism-based; conditions: Human immunodeficiency virus 1, IIIB, MT4, 120 h
Procedure, shortened: (§4)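 MT-4 cells were infected with HIV-1 IIIB or HIV-2 ROD, and cell viability was read by MTT. […] Each value was run in at least triplicate and averaged from at least three independent experiments.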

[5] = test system: Human immunodeficiency virus 2; assay: Antiviral activity against HIV2 ROD infected in human MT4 cells assessed as reduction in virus induced cytopathic effect measured after 5 days by MTT assay; type: functional, organism-based; conditions: Human immunodeficiency virus 2, ROD, MT4, 120 h; procedure, shortened: as §4
[6] = test system: Human immunodeficiency virus 1; assay: Antiviral activity against HIV-1 IIIB infected in human MT4 cells assessed as protection against virus induced cytopathic effect; type: functional, organism-based; conditions: Human immunodeficiency virus 1, IIIB; procedure, shortened: as §4
[7] = test system: Human immunodeficiency virus 2; assay: Antiviral activity against HIV-2 ROD infected in human MT4 cells assessed as protection against virus induced cytopathic effect; type: functional, organism-based; conditions: Human immunodeficiency virus 2, ROD; procedure, shortened: as §4
[8] = Cytotoxicity against human MT4 cells assessed as reduction in cell viability; type: toxicity, cell-based; procedure, shortened: as §3
[9] = Metabolic stability in human liver assessed as intrinsic clearance at 1 uM incubated for 60 mins in presence of NADPH by LC-MS/MS analysis; type: ADME, tissue-based; conditions: read-out: CLH
Procedure, shortened: (§5)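 Human liver microsomes were used at a final 0.5 mg protein/mL, incubated 60 min with an NADPH regenerating system. The no-cofactor arm replaced NADPH with buffer. T1/2 came from linear regression of the kinetic data. CLint(mic) = (0.693/T1/2)/mg microsomal protein per mL. CLint(liver) was scaled by mg microsomal protein/g liver and g liver/kg body weight.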

[10] = molecular target: Human immunodeficiency virus type 1 reverse transcriptase (Human immunodeficiency virus 1) (UniProt Q72547); conditions: dose 100.0 nM
[11] = as §2; type: toxicity, cell-based; conditions: MT4 cells, time 5 day; procedure, shortened: as §3
[12] = molecular target: Structural capsid protein (Human immunodeficiency virus 1) (UniProt Q76129); assay: Binding affinity to HIV-1 NL4.3 monomeric capsid protein assessed as Koff by SPR analysis; conditions: filed as modulator
Structural capsid protein (Human immunodeficiency virus 1), sequence (Q76129 as listed by the source): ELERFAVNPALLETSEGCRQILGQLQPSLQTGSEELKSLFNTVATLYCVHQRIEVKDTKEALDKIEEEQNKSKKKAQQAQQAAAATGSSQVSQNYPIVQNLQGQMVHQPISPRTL
Procedure, shortened: (§6)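 SPR binding of compound to monomeric or disulfide-stabilised hexameric HIV-1 CA NL4.3 protein; koff, residence time and KD derived from isotherms, monomer/hexamer ratio = KD monomer/KD hexamer. Triplicate, SD.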

[13] = molecular target: Structural capsid protein (Human immunodeficiency virus 1) (UniProt Q76129); assay: Binding affinity to HIV-1 NL4.3 monomeric capsid protein assessed as residence time by SPR analysis; conditions: filed as modulator; procedure, shortened: as §6
[14] = molecular target: T1, Structural capsid protein (Human immunodeficiency virus 1, UniProt Q76129); assay: Binding affinity to HIV-1 NL4.3 monomeric capsid protein assessed as dissociation constant by SPR analysis
T1 sequence (Q76129 whole entry): as the sequence (Q76129 as listed by the source) above

[15] = molecular target: Structural capsid protein (Human immunodeficiency virus 1) (UniProt Q76129); assay: Binding affinity to HIV-1 NL4.3 hexameric capsid protein assessed as Koff by SPR analysis; conditions: filed as modulator; procedure, shortened: as §6
[16] = molecular target: Structural capsid protein (Human immunodeficiency virus 1) (UniProt Q76129); assay: Binding affinity to HIV-1 NL4.3 hexameric capsid protein assessed as residence time by SPR analysis; conditions: filed as modulator; procedure, shortened: as §6
[17] = molecular target: T1, Structural capsid protein; assay: Binding affinity to HIV-1 NL4.3 hexameric capsid protein assessed as dissociation constant by SPR analysis
[18] = test system: Human immunodeficiency virus 1; assay: Selectivity ratio of Kd for HIV-1 NL4.3 monomeric capsid protein to Kd for HIV-1 NL4.3 hexameric capsid protein; procedure, shortened: as §6
[19] = test system: Human immunodeficiency virus 1; assay: Antiviral activity against HIV1 NL4.3 infected in human U87.CD4.CXCR4 cells assessed as inhibition of early stage replication by measuring infection at 1 uM incubated for 48 hrs by microplate luminometer based single-round infection assay (reference value: 100.0 +/- 30.99%); type: functional; parameters: scale not given: the % may be the effect or the level left
[20] = test system: Human immunodeficiency virus 1; assay: Antiviral activity against HIV1 NL4.3 infected in human U87.CD4.CXCR4 cells assessed as inhibition of late stage replication by measuring infection at 1 uM incubated for 48 hrs by microplate luminometer based single-round infection assay (reference value: 100.0 +/- 18.40%); type: functional; parameters: scale not given: the % may be the effect or the level left
[21] = molecular target: T1, Structural capsid protein; assay: Competitive binding affinity to HIV-1 NL4.3 hexameric capsid protein assessed as inhibition of CPSF6 binding to capsid protein by SPR analysis
[22] = Metabolic stability in human liver microsomes assessed as half-life at 1 uM incubated for 60 mins in presence of NADPH by LC-MS/MS analysis; type: ADME, Microsome
[23] = Metabolic stability in human liver microsomes assessed as intrinsic clearance at 1 uM incubated for 60 mins in presence of NADPH by LC-MS/MS analysis; type: ADME, Microsome
[24] = Metabolic stability in human liver microsomes assessed as parent compound remaining at 1 uM incubated for 60 mins in presence of NADPH by LC-MS/MS analysis; type: ADME, Microsome; conditions: 1 h; procedure, shortened: as §5
[25] = Metabolic stability in human liver microsomes assessed as parent compound remaining at 1 uM incubated for 60 mins in absence of NADPH by LC-MS/MS analysis; type: ADME, Microsome; conditions: 1 h; procedure, shortened: as §5

Row | pEC50 [6] | pEC50 [7] | Structure (SMILES) | Ratio EC50 [1] | selectivity ratio [2] | selectivity ratio [3] | CC50 [8] | further results
1 | – | – | COc1ccc(-n2c([C@H](Cc3ccccc3)NC(=O)CN3CCN(S(=O)(=O)c4ccc([N+](=O)[O-])cc4)CC3=O)nc3ccccc3c2=O)cc1 | 2.65 | > 312 | > 119 | – | CC50 (MT4): > 179000 nM; pEC50 [4]: 5.82; pEC50 [5]: 6.24
2 | 6.80 | 6.96 | COc1ccc(N(C)C(=O)[C@H](Cc2cc(F)cc(F)c2)NC(=O)CN2CCN(S(=O)(=O)c3cccc(N)c3)CC2)cc1 | 1.45 | 987 | 679 | 109000 nM | –
3 | – | – | O=C(CN1CCN(S(=O)(=O)c2ccc([N+](=O)[O-])cc2)CC1)N[C@@H](Cc1cc(F)cc(F)c1)c1nc2ccccc2c(=O)n1-c1ccc(S(=O)(=O)N2CCS(=O)(=O)CC2)cc1 | 1.54 | > 70.6 | > 45.6 | – | CC50 (MT4): > 139000 nM; pEC50 [4]: 5.52; pEC50 [5]: 5.71
4 | 6.00 | 6.32 | COc1ccc(N(C)C(=O)[C@H](Cc2cc(F)cc(F)c2)NC(=O)CN2CCN(S(=O)(=O)c3ccc([N+](=O)[O-])cc3)CC2)cc1 | 2.1 | 30.9 | 14.7 | 14800 nM | –
5 | 6.10 | 6.44 | COc1ccc(N(C)C(=O)[C@H](Cc2cc(F)cc(F)c2)NC(=O)CN2CCN(S(=O)(=O)c3ccc(F)cc3)CC2)cc1 | 2.19 | 53.3 | 24.3 | 19200 nM | –
6 | – | – | O=C(O)Cc1ccccc1Nc1c(Cl)cccc1Cl [DICLOFENAC] | – | – | – | – | CLint scaled at 1 µM [9]: 280 mL/min/kg
7 | 6.04 | 6.92 | COc1ccc(N(C)C(=O)[C@H](Cc2cc(F)cc(F)c2)NC(=O)CN2CCN(S(=O)(=O)c3ccc(C)cc3)CC2)cc1 | 7.58 | > 1700 | > 224 | > 204000 nM | –
8 | 6.92 | 7.30 | COc1ccc(N(C)C(=O)[C@H](Cc2cc(F)cc(F)c2)NC(=O)CN2CCN(S(=O)(=O)c3ccc(N)cc3)CC2)cc1 | 2.4 | 2340 | 977 | 117000 nM | –
9 | – | – | Cc1cc(/C=C/C#N)cc(C)c1Nc1ccnc(Nc2ccc(C#N)cc2)n1 | – | – | – | – | inhibition [10]: 50%
10 | 5.55 | 5.92 | COc1ccc(N(C)C(=O)[C@H](Cc2cc(F)cc(F)c2)NC(=O)CN2CCN(S(=O)(=O)c3ccccc3[N+](=O)[O-])CC2)cc1 | 2.39 | 79.7 | 33.4 | 94900 nM | –
11 | 6.03 | 6.36 | COc1ccc(N(C)C(=O)[C@H](Cc2cc(F)cc(F)c2)NC(=O)CN2CCN(S(=O)(=O)c3ccc(Cl)cc3)CC2)cc1 | 2.11 | 20.6 | 9.73 | 9050 nM | –
12 | 6.28 | 6.85 | COc1ccc(N(C)C(=O)[C@H](Cc2cc(F)cc(F)c2)NC(=O)CN2CCN(S(=O)(=O)c3ccccc3N)CC2)cc1 | 3.71 | 454 | 122 | 63600 nM | –
13 | 5.83 | 6.77 | COc1ccc(N(C)C(=O)[C@H](Cc2cc(F)cc(F)c2)NC(=O)CN2CCN(S(=O)(=O)c3cccc([N+](=O)[O-])c3)CC2)cc1 | 8.76 | 493 | 56.3 | 83900 nM | –
14 | 6.07 | 6.46 | COc1ccc(N(C)C(=O)[C@H](Cc2cc(F)cc(F)c2)NC(=O)CN2CCN(S(=O)(=O)c3ccc(Br)cc3)CC2)cc1 | 2.46 | 37.8 | 15.4 | 13200 nM | –
15 | 6.74 | 7.05 | COc1ccc(N(C)C(=O)[C@H](Cc2cc(F)cc(F)c2)NC(=O)CN2CCN(S(=O)(=O)c3ccccc3F)CC2)cc1 | 2 | 2010 | 1000 | 181000 nM | –
16 | 6.70 | 7.00 | COc1ccc(N(C)C(=O)[C@H](Cc2cc(F)cc(F)c2)NC(=O)CN2CCN(S(=O)(=O)c3ccccc3)CC2)cc1 | 2 | 1140 | 570 | 114000 nM | –
17 | 6.68 | 7.52 | COc1ccc(N(C)C(=O)[C@H](Cc2cc(F)cc(F)c2)NC(=O)CN2CCN(S(=O)(=O)c3ccc(NC(C)=O)cc3)CC2)cc1 | 7 | 3050 | 436 | 91600 nM | –
18 | 6.62 | 6.92 | COc1ccc(N(C)C(=O)[C@H](Cc2cc(F)cc(F)c2)NC(=O)CN2CCN(S(=O)(=O)c3cccc(F)c3)CC2)cc1 | 2 | > 1690 | > 843 | > 202000 nM | –

Row | Structure (SMILES) | pEC50 [6] | pEC50 [7] | Ratio EC50 [1] | selectivity ratio [2] | selectivity ratio [3] | CC50 [8] | further results
19 | COc1ccc(N(C)C(=O)[C@H](Cc2ccccc2)NC(=O)Cc2c(C)[nH]c3ccccc23)cc1 | 6.12 | 5.38 | – | – | – | – | CC50 at 120 h [11]: > 32300 nM; pEC50 [4]: 6.10; pEC50 [5]: 5.65; K [12]: 1.58 s⁻¹; TIME [13]: 0.000183 h; pKd [14]: 6.01; K [15]: 0.036 s⁻¹; TIME [16]: 0.00772 h; pKd [17]: 7.33; Selectivity ratio [18]: 20.6; Activity [19]: 0.07%; Activity [20]: 4.185%; pIC50 [21]: 7.58; half-life at 1 µM ([22]; liver microsomes): 42 s; CLH ([23]; microsomes, 1 h, 1 µM): 2114.6 µL/min/mg; Stability [24]: 0%; Stability [25]: 106.1%
20 | COc1ccc(N(C)C(=O)[C@H](Cc2ccccc2)NC(=O)CN2CCN(S(=O)(=O)c3ccc(N)cc3)CC2=O)cc1 | 6.55 | 7.52 | – | – | – | – | pEC50 [4]: 6.55; pEC50 [5]: 7.52; K [12]: 13.4 s⁻¹; TIME [13]: 1.67e-05 h; K [15]: 2.04 s⁻¹; TIME [16]: 0.000133 h; Activity [19]: 0.092%; Activity [20]: 0.807%; t1/2 ([22]; microsomes, 1 h, 1 µM): 240 s; microsomal CLint at 1 µM ([23]; liver microsomes, read-out: CLH): 344 µL/min/mg; CLint scaled at 1 µM [9]: 309 mL/min/kg; Stability [24]: 0%; Stability [25]: 113.3%
